Reference: ChEMBL document CHEMBL2417357, “Synthesis and antiprotozoal activities of benzyl phenyl ether diamidine derivatives” (Eur J Med Chem, 2013)
Active and inactive are the calls of the source. No cut-off for these calls is given here.

Key:
Leishmania donovani = assay: Antileishmanial activity against amastigotes of Leishmania donovani MHOM/SD/62/IS-CL2D; format: functional, organism-based
Method in brief: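 Axenic amastigotes of L. donovani MHOM/SD/62/IS-CL2D; IC50 taken as the average of at least two determinations.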

[1] = Selectivity index, ratio of IC50 for rat L6 cells to IC50 for amastigotes of Leishmania donovani; format: toxicity, cell-based; details: read-out: Ratio IC50
Method in brief: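 SI = IC50 in rat L6 myoblasts / IC50 against L. donovani MHOM/SD/62/IS-CL2D axenic amastigotes. The amastigote IC50 is the average of at least two determinations; the L6 IC50 is the average of duplicates.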

[2] = Selectivity index, ratio of IC50 for rat L6 cells to IC50 for Trypanosoma brucei rhodesiense STIB900; format: toxicity, cell-based; details: read-out: Ratio IC50
Method in brief: (§1)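 SI = IC50 in rat L6 myoblasts / IC50 against the parasite (T. b. rhodesiense STIB900 or P. falciparum K1). Each IC50 is the average of duplicate determinations.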

L6 = assay: Cytotoxicity against rat L6 cells after 72 hrs by Alamar blue assay; format: cell-based; details: L6, 72 h
Method in brief: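 Rat L6 myoblast cells; cytotoxic IC50 taken as the average of duplicate determinations.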

[3] = test system: Trypanosoma brucei rhodesiense; assay: Antitrypanosomal activity against Trypanosoma brucei rhodesiense STIB900 after 72 hrs by Alamar blue assay; format: functional, organism-based; details: STIB900, 72 h
Plasmodium falciparum = assay: Antiplasmodial activity against chloroquine-resistant Plasmodium falciparum K1; format: functional, organism-based
Method in brief: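 Chloroquine-resistant K1 strain tested in vitro. IC50 is the average of duplicate determinations.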

[4] = Selectivity index, ratio of IC50 for rat L6 cells to IC50 for chloroquine-resistant Plasmodium falciparum K1; format: toxicity, cell-based; details: read-out: Ratio IC50; method in brief: as §1
[5] = test system: Trypanosoma brucei rhodesiense; assay: Antitrypanosomal activity against Trypanosoma brucei rhodesiense STIB900 infected in NMRI mouse assessed as mean survival days at 5 mg/kg, ip administered for 4 days; format: functional; details: route intraperitoneal
Method in brief: (§2)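 Female NMRI mice, acute infection model with T. b. rhodesiense STIB900. Compound given as a single daily dose for four days, intraperitoneally or orally. Cure means survival to 60 days post-infection without parasitaemia relapse. Mean survival recorded in days.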

[6] = test system: Trypanosoma brucei rhodesiense; assay: Antitrypanosomal activity against Trypanosoma brucei rhodesiense STIB900 infected in NMRI mouse assessed as mean survival days at 25 mg/kg, po administered for 4 days; format: functional; method in brief: as §2
[7] = test system: Trypanosoma brucei rhodesiense; assay: Antitrypanosomal activity against Trypanosoma brucei rhodesiense STIB900 infected in NMRI mouse assessed as cured animal at 25 mg/kg, po administered for 4 days; format: functional, organism-based; set-up: dose 25 mg/kg
Method in brief: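 Acute model in female NMRI mice infected with T. b. rhodesiense STIB900. Single daily doses given for four days, intraperitoneally or orally. Mice surviving 60 days post-infection without parasitaemia relapse counted as cured; result reported as cured/infected out of 4 mice per group, with mean survival in days.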

| Structure (SMILES) | IC50 (Leishmania donovani) | selectivity ratio [1] | selectivity ratio [2] | IC50 (L6) | IC50 [3] | IC50 (Plasmodium falciparum) | selectivity ratio [4] | MSD [5] | MSD [6] | Activity [7] |
| --- | --- | --- | --- | --- | --- | --- | --- | --- | --- | --- |
| N=C(N)c1ccc(COc2ccc(C(=N)N)cc2Cl)cc1 | 2.89 µM | 1 | 147 | 3.2 µM | 0.022 µM | 0.006 µM | 552 | >51 days |  |  |
| CO/N=C(\N)c1cccc(COc2c(Br)cc(/C(N)=N/OC)cc2Br)c1.Cl.Cl | > 50 µM | < 1 | < 1 | 54.7 µM | 69.7 µM | 6.79 µM | 8 |  | >31.5 days | inactive |
| N=C(N)c1cccc(OCc2cccc([N+](=O)[O-])c2)c1 |  |  | 164 | 78.9 µM | 0.481 µM | > 3.16 µM | < 25 |  |  |  |
| Cl.Cl.N/C(=N\O)c1ccc(COc2ccc(/C(N)=N/O)cc2I)cc1 | > 100 µM | < 1 | < 1 | 18.1 µM | 25.8 µM | 5.29 µM | 3 |  | 29.75 days | inactive |
| COc1cc(/C(N)=N/O)cc(OC)c1OCc1ccc(/C(N)=N/O)cc1.Cl.Cl | 34.1 µM | 1.67 | < 1 | 56.8 µM | 161 µM | 11.1 µM | 5.11 |  | 14.5 days | inactive |
| CO/N=C(\N)c1ccc(COc2ccc(/C(N)=N/OC)cc2I)cc1.Cl.Cl |  |  | 2 | 86.6 µM | 50.4 µM | > 10.3 µM | < 8 |  | 29.75 days | inactive |
| Cl.Cl.Cl.N/C(=N\O)c1cccc(COc2ccc(/C(N)=N/O)cc2Cl)c1 | > 100 µM | < 1 | < 1 | 2.26 µM | 49.2 µM | > 11.2 µM | < 1 |  | >39 days |  |
| CO/N=C(\N)c1cccc(COc2c(Br)cc(/C(N)=N/OC)cc2OC)c1.Cl.Cl | > 100 µM | < 1 | < 1 | 70.5 µM | 81.5 µM | 3.35 µM | 21 |  | >52.25 days |  |
| CO/N=C(\N)c1ccc(COc2ccc(/C(N)=N/OC)cc2)cc1.Cl.Cl | > 100 µM | 2 |  | > 224 µM | > 224 µM | 5.78 µM |  |  | 13.25 days | inactive |
| Cl.Cl.Cl.Cl.N/C(=N\O)c1cccc(COc2c(Cl)cc(/C(N)=N/O)cc2Cl)c1 | > 100 µM | < 1 | < 1 | 14.4 µM | 26.4 µM | 11.5 µM | 1 |  | >53.25 days |  |
| N=C(N)c1cccc(COc2ccc(C(=N)N)cc2Br)c1 | 1.86 µM | 8 | 3410 | 15.7 µM | 0.005 µM | 0.052 µM | 302 | >37.5 days |  |  |
| CO/N=C(\N)c1cccc(COc2ccc(/C(N)=N/OC)cc2I)c1.Cl.Cl | > 100 µM | < 1 | 2 | 81 µM | 34.7 µM | 6.3 µM | 13 |  | 22.25 days | inactive |
| N=C(N)c1ccc(COc2ccc(Cl)cc2)cc1 |  |  | 8 | 20.7 µM | 2.71 µM | > 3.36 µM | < 6 |  |  |  |
| N=C(N)c1ccc(COc2ccc([N+](=O)[O-])cc2)cc1 |  |  | 18 | 79.2 µM | 4.41 µM | > 3.07 µM | < 26 |  |  |  |
| CO/N=C(\N)c1cccc(COc2c(Cl)cc(/C(N)=N/OC)cc2Cl)c1.Cl.Cl.Cl.Cl | > 50 µM | < 2 | 2 | 108 µM | 60.1 µM | 5.91 µM | 18 |  | 21.75 days | inactive |
| CO/N=C(\N)c1ccc(COc2ccc(/C(N)=N/OC)cc2Br)cc1.Cl.Cl | > 100 µM | < 1 | 5 | 101 µM | 18.8 µM | > 10.2 µM | < 10 |  | >32.5 days |  |
| N=C(N)c1ccc(OCc2ccccc2)cc1 |  |  | 69 | 127 µM | 1.84 µM | > 3.56 µM | < 36 |  |  |  |
